Active and inactive are the calls of the source. No cut-off for these calls is given here.
Assays:
HCT-15 [1] = test: Cell cycle arrest in human HCT15 cells assessed as accumulation at S phase at 20 uM after 24 hrs using propidium-iodide staining by flow-cytometry (reference value: 34.1 %); type: functional
HCT-15 [2] = test: Induction of apoptosis in human HCT15 cells assessed as DNA fragmentation at 5 to 20 uM after 24 hrs by agarose-gel electrophoresis; type: functional, cell-based
Method in brief: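 HCT-15 cells seeded 1 × 10^6 per 100 mm dish, after 24 h given fresh medium with compound (0–20 μM) for 24 h; lysed in 50 mM Tris-HCl pH 7.5/20 mM EDTA/1% NP-40, RNase A then proteinase K digestion, ethanol/ammonium acetate precipitation; 4 μg DNA on 2% agarose, SYBR Gold stain.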

Mus musculus = test: Toxicity in human HCT15 cells xenografted nude BALB/c mouse assessed as body weight changes at 2 to 5 mg/kg, ip administered 3 times a week for 4 weeks measured after 9 to 30 days; type: organism-based, HCT-15; design: route intraperitoneal; conditions: in vivo
Method in brief: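 HCT-15 cells (2 × 10^6) were injected subcutaneously into the flank of BALB/c-nu (nu/nu) mice. Dosing began once tumours reached ca. 80 mm3, with mice randomised to groups of five. Compound (2 or 5 mg/kg) in ethanol-cremophor-H2O (0.5:0.5:99) was given ip three times weekly for four weeks. Controls received equal-volume vehicle. Body weight was monitored over the testing period, with tumour measurements over 30 days.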

HCT-15 [3] = test: Cell cycle arrest at G0/G1 phase in human HCT15 cells assessed as decrease in CDK4 expression at 5 to 20 uM after 12 to 24 hrs by Western blot analysis; type: functional, cell-based
Method in brief: (§1)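 HCT-15 cells in RPMI/10% FBS exposed to test compound at various concentrations; lysates quantified by BCA, 30–50 μg protein run on 10% SDS-PAGE, transferred to PVDF, blocked 1 h in 5% milk/PBST, primary antibodies overnight at 4 °C, HRP anti-mouse IgG 1:1500 for 3 h at room temperature, ECL detection.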

HCT-15 [4] = test: Cell cycle arrest at M phase in human HCT15 cells assessed as suppression of CDC2 Tyr-15 phosphorylation at 5 to 20 uM after 12 to 24 hrs by Western blot analysis; type: functional, cell-based; method in brief: as §1
HCT-15 [5] = test: Induction of apoptosis in human HCT15 cells assessed as suppression of procaspase-9 expression at 5 to 20 uM after 12 to 24 hrs by Western blot analysis; type: functional, cell-based
Method in brief: (§2)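 HCT-15 cells (RPMI, 10% heat-inactivated FBS, antibiotics-antimycotics, 37 C, 5% CO2) exposed to compound. Cells lysed, protein measured by BCA, 30-50 μg per lane resolved on 10% SDS-PAGE and electroblotted to PVDF. Membranes blocked 1 h in 5% nonfat milk/PBST, probed with primary antibodies overnight at 4 C, then HRP anti-mouse IgG 1:1500 for 3 h at room temperature. Detection by ECL; β-actin antibody available.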

HCT-15 [6] = test: Induction of apoptosis in human HCT15 cells assessed as increase in caspase-8 expression at 5 to 20 uM by Western blot analysis; type: functional, cell-based; method in brief: as §2
HCT-15 [7] = test: Induction of apoptosis in human HCT15 cells assessed as increase in caspase-9 expression at 5 to 20 uM by Western blot analysis; type: functional, cell-based; method in brief: as §2
HCT-15 [8] = test: Induction of apoptosis in human HCT15 cells assessed as increase in caspase-3 expression at 5 to 20 uM by Western blot analysis; type: functional, cell-based; method in brief: as §1
HCT-15 [9] = test: Induction of apoptosis in human HCT15 cells assessed as suppression of Bcl-xL expression at 5 to 20 uM after 24 hrs by Western blot analysis; type: functional, cell-based; method in brief: as §2
SW480 = test: Growth inhibition of human SW480 cells; type: functional, cell-based
Method in brief: (§3)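 SRB assay: cells at 5 × 10^4 cells/mL were exposed to a concentration series for 3 days, fixed with 10% TCA and stained with sulforhodamine B. Survival was expressed as % of solvent-treated control and IC50 taken by nonlinear regression of % survival versus concentration. Media held 10% heat-inactivated FBS plus antibiotics: RPMI (HCT-15, HCT 116, HT-29), RPMI with 25 mM HEPES (SW480, SW620), DMEM (MRC-5, Hs68). Cultures were kept at 37 C, 5% CO2.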

SW-620 = test: Growth inhibition of human SW620 cells; type: functional, cell-based; method in brief: as §3
[10] = Growth inhibition of human […] cells; type: cell-based; method in brief: as §3
HCT-15 [11] = test: Cell cycle arrest in human HCT15 cells assessed as increase in cyclin D1 expression up to 10 uM after 12 to 24 hrs by Western blot analysis; type: functional, cell-based; method in brief: as §1
HCT-15 [12] = test: Induction of apoptosis in human HCT15 cells assessed as change in Bax expression at 5 to 20 uM after 24 hrs by Western blot analysis; type: functional, cell-based; method in brief: as §1
HCT-116 = test: Growth inhibition of human HCT116 cells; type: functional, cell-based; method in brief: as §3
HCT-15 [13] = test: Cell cycle arrest in human HCT15 cells up to 10 uM after 12 hrs by propidium-iodide staining by flow-cytometry; type: functional, cell-based
HCT-15 [14] = test: Cell cycle arrest in human HCT15 cells assessed as accumulation at G0/G1 phase at 5 uM after 12 hrs using propidium-iodide staining by flow-cytometry (reference value: 44.4 %); type: functional
HCT-15 [15] = test: Cell cycle arrest in human HCT15 cells assessed as accumulation at sub-G1 phase at 10 uM after 12 hrs using propidium-iodide staining by flow-cytometry (reference value: 5.2 %); type: functional
HCT-15 [16] = test: Cell cycle arrest in human HCT15 cells assessed as accumulation at S phase at 10 uM after 12 hrs using propidium-iodide staining by flow-cytometry (reference value: 34.7 %); type: functional
HCT-15 [17] = test: Cell cycle arrest in human HCT15 cells assessed as accumulation at G2/M phase at 10 uM after 12 hrs using propidium-iodide staining by flow-cytometry (reference value: 15.7 %); type: functional
HCT-15 [18] = test: Cell cycle arrest in human HCT15 cells assessed as accumulation at G2/M phase at 20 uM after 12 hrs using propidium-iodide staining by flow-cytometry (reference value: 15.7 %); type: functional
HCT-15 [19] = test: Cell cycle arrest in human HCT15 cells assessed as accumulation at G0/G1 phase at 5 uM after 24 hrs using propidium-iodide staining by flow-cytometry (reference value: 37.0 %); type: functional
HCT-15 [20] = test: Cell cycle arrest in human HCT15 cells assessed as accumulation at S phase at 5 uM after 24 hrs using propidium-iodide staining by flow-cytometry (reference value: 34.1 %); type: functional
HCT-15 [21] = test: Cell cycle arrest in human HCT15 cells assessed as accumulation at G0/G1 phase at 10 uM after 24 hrs using propidium-iodide staining by flow-cytometry (reference value: 37.0 %); type: functional
HCT-15 [22] = test: Cell cycle arrest in human HCT15 cells assessed as accumulation at S phase at 10 uM after 24 hrs using propidium-iodide staining by flow-cytometry (reference value: 34.1 %); type: functional
HCT-15 [23] = test: Cell cycle arrest in human HCT15 cells assessed as accumulation at G2/M phase at 10 uM after 24 hrs using propidium-iodide staining by flow-cytometry (reference value: 22.4 %); type: functional
HCT-15 [24] = test: Growth inhibition of human HCT15 cells; type: functional, cell-based; method in brief: as §3
HCT-15 [25] = test: Cell cycle arrest in human HCT15 cells assessed as change in PCNA level at 5 to 20 uM after 12 to 24 hrs by Western blot analysis

Compound: C[C@H]1CC[C@@]2(OC1)O[C@H]1C[C@H]3[C@@H]4CC[C@@H]5C[C@@H](O[C@@H]6O[C@H](CO)[C@H](O)[C@H](O)[C@H]6O[C@@H]6O[C@H](CO)[C@@H](O)[C@H](O)[C@H]6O)CC[C@]5(C)[C@H]4CC[C@]3(C)[C@H]1[C@@H]2C [TIMOSAPONIN AIII]
- Activity (HCT-15 [1]): 17%
- Activity (HCT-15 [2]): Active
- Activity (Mus musculus): Non-toxic
- Activity (HCT-15 [3]): Active
- Activity (HCT-15 [4]): Active
- Activity (HCT-15 [5]): Active
- Activity (HCT-15 [6]): Active
- Activity (HCT-15 [7]): Active
- Activity (HCT-15 [8]): Active
- Activity (HCT-15 [9]): Active
- IC50 (SW480): 13.1 µM
- IC50 (SW-620): 11.1 µM
- IC50 [10]: > 50 µM
- Activity (HCT-15 [11]): Active
- Activity (HCT-15 [12]): inactive
- IC50 (HCT-116): 5.5 µM
- Activity (HCT-15 [13]): Active
- Activity (HCT-15 [14]): 52.2%
- Activity (HCT-15 [15]): 14.2%
- Activity (HCT-15 [16]): 18.4%
- Activity (HCT-15 [17]): 24.2%
- Activity (HCT-15 [18]): 41.8%
- Activity (HCT-15 [19]): 36.4%
- Activity (HCT-15 [20]): 37%
- Activity (HCT-15 [21]): 47.9%
- Activity (HCT-15 [22]): 15.3%
- Activity (HCT-15 [23]): 30.4%
- IC50 (HCT-15 [24]): 6.1 µM
- Activity (HCT-15 [25]): inactive
